Where a name gives a salt, the structure may show the parent alone.
How the values were obtained:
[1] = test system: Rattus norvegicus; test: Antidiarrheal activity in po dosed Sprague-Dawley rat assessed as inhibition of charcoal-gum acacia-induced hyperperistalsis by measuring reduction in distance travelled by charcoal from pylorus to cecum pretreated for 20 mins followed by charcoal meal stimulation and measured after 30 mins; type: functional; conditions: read-out: ID50 (the source's name)
[2] = test system: Entamoeba histolytica; test: Antiparasitic activity against Entamoeba histolytica HM1-IMSS trophozoites assessed as inhibition of parasitic growth treated for 48 hrs followed by compound washout and measured after 48 hrs by MTT/PMS dye based colorimetric method; type: functional, organism-based; conditions: HM-1:IMSS
Method in brief: (§1)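 Axenic log-phase trophozoites in TYI-S-33 medium: E. histolytica HM1-IMSS with 10% heat-inactivated bovine serum (6 × 10^3 cells); G. lamblia IMSS:8909:1 with 10% calf serum and bovine bile (5 × 10^4 cells). Exposed 48 h at 37 °C to 2.5−200 μg/mL in DMSO, then subcultured drug-free 48 h. Counted by hemocytometer, confirmed by MTT/PMS formazan at 570 nm. Duplicates, ≥3 repeats; IC50 by probit regression.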

[3] = test system: Brain; test: Antioxidant activity in Wistar rat brain homogenate assessed as inhibition of […] lipid peroxidation by measuring reduction in TBARS level preincubated for 30 mins followed by […] and measured after 1 hr; type: functional, tissue-based
Method in brief: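 Adult male Wistar rat whole brain homogenized 1/10 (w/v) in PBS pH 7.4. Spun 10 min at 800 rcf; supernatant set to 2.666 mg protein/mL. Supernatant with EDTA and compound in DMSO preincubated 30 min at 37 °C. FeSO4 added (10 μM final), then 1 h at 37 °C. TBA/TCA reagent added, heated 80 °C 30 min, A540 read. Calibrated against TMP standard curve; IC50 by linear regression.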

[4] = test system: Giardia intestinalis; test: Antiparasitic activity against Giardia intestinalis IMSS:0989:1 assessed as inhibition of parasitic growth treated for 48 hrs followed by compound washout and measured after 48 hrs by MTT/PMS dye based colorimetric method; type: functional, organism-based; conditions: Giardia duodenalis, IMSS:0989:1, 48 h; method in brief: as §1
[5] = Antioxidant activity assessed as DPPH radical scavenging activity measured after 30 mins; type: functional
Method in brief: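 Test compound solution (50 μL) mixed with 150 μL ethanolic DPPH, 100 μM final; 37 °C for 30 min; absorbance at 515 nm. Percent inhibition relative to a 100 μM DPPH ethanol blank.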

[6] = test system: Brain; test: Potency index, ratio of quercetin IC50 to test compound IC50 for antioxidant activity in Wistar rat brain homogenate assessed as inhibition of FeCl2-induced lipid peroxidation; type: functional, tissue-based
[7] = test system: Brain; test: Potency index, ratio of BHT IC50 to test compound IC50 for antioxidant activity in Wistar rat brain homogenate assessed as inhibition of FeCl2-induced lipid peroxidation; type: functional, tissue-based
[8] = Rattus norvegicus, Wistar, Brain, read-out: IC50

SMILES	IC50 [5]	IC50 [3, 8]	ED50 [1]	IC50 [2]	IC50 [4]	further results
COc1c(C(C)C)cc2c(c1OC(C)=O)[C@]13CCC[C@](C)([C@H](OC(C)=O)OC1=O)[C@@H]3CC2	Not Active					IC50 [3]: Not Active
O=c1c(O)c(-c2ccc(O)c(O)c2)oc2cc(O)cc(O)c12 [QUERCETIN]			1.1 µmol/kg			IC50 ([5]; read-out: IC50): 10.9 µM
Cc1ncc([N+](=O)[O-])n1CCO [METRONIDAZOLE]				0.2 µM	1.2 µM	
COC(=O)[C@]12CCC[C@](C)(C=O)[C@@H]1CCc1cc(C(C)C)c(OC)c(O)c12	Not Active	19.2 µM		48.5 µM	61.8 µM	
CC[C@H]1CN2CCc3cc(OC)c(OC)cc3[C@@H]2C[C@@H]1C[C@H]1NCCc2cc(OC)c(OC)cc21 [EMETINE]					0.8 µM	
Cc1c(C)c2c(c(C)c1O)CC[C@@](C)(CCC[C@H](C)CCC[C@H](C)CCCC(C)C)O2 [ALPHA-TOCOPHEROL]						IC50 ([5]; read-out: IC50): 31.7 µM
CN(C)C(=O)C(CCN1CCC(O)(c2ccc(Cl)cc2)CC1)(c1ccccc1)c1ccccc1 [LOPERAMIDE HYDROCHLORIDE]			0.2 µmol/kg			
COc1c(C(C)C)cc2c(c1O)[C@]13CCC[C@](C)([C@H](O)OC1=O)[C@@H]3CC2	Not Active		2.2 µmol/kg	43 µM	67.1 µM	IC50 [3]: Not Active

Further lines, with some results ahead:

IC50 [5]	IC50 [3, 8]	SMILES	ED50 [1]	IC50 [2]	IC50 [4]	further results
Not Active		CC(=O)Oc1c(C(C)C)cc2c(c1OC(C)=O)[C@]13CCC[C@](C)([C@H](OC(C)=O)OC1=O)[C@@H]3CC2	2.7 µmol/kg	39.5 µM	47.7 µM	IC50 [3]: Not Active
Not Active	40.9 µM	COc1c(C(C)C)cc2c(c1O)C[C@]13CCC[C@](C)(C(=O)O1)[C@@H]3CC2				
	5.9 µM	CC(C)c1cc2c(c(O)c1O)[C@]13CCC[C@](C)([C@H](O)OC1=O)[C@@H]3CC2	4.1 µmol/kg	37.8 µM	63 µM	Ratio IC50 [6]: 4; Ratio IC50 [7]: 5; IC50 ([5]; read-out: IC50): 24.8 µM
	2.7 µM	CC(C)c1cc2c(c(O)c1O)[C@]13CCC[C@](C)(COC1=O)[C@@H]3CC2	5.5 µmol/kg	31.3 µM	49 µM	Ratio IC50 [6]: 2; Ratio IC50 [7]: 2; IC50 ([5]; read-out: IC50): 29.9 µM
	1.2 µM	Cc1cc(C(C)(C)C)c(O)c(C(C)(C)C)c1 [BUTYLATED HYDROXYTOLUENE]				
Not Active		COc1c(C(C)C)cc2c(c1O)[C@]13CCC[C@](C)([C@H](OC(C)=O)OC1=O)[C@@H]3CC2		34.9 µM	46.4 µM	IC50 [3]: Not Active

From ChEMBL document CHEMBL4316658, “Structure and Absolute Configuration of Abietane Diterpenoids from Salvia clinopodioides: Antioxidant, Antiprotozoal, and Antipropulsive Activities” (J Nat Prod, 2019)
